Results taken from ChEMBL document CHEMBL1146609, “Synthesis of water-soluble prodrugs of BMS-191011: a maxi-K channel opener targeted for post-stroke neuroprotection” (Bioorg Med Chem Lett, 2003).
≈ marks a conversion by molar mass, not a printed value. Where “and” joins values, the source holds several entries; their conditions need not be identical. Identical values can stand only once.

Key:
[1] = Solubility in water at 7.2 pH; type: physicochemical; settings: pH 7.2, read-out: S
In short: (§1)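 Aqueous solubility (mg/mL), measured with the pH of the resulting solution recorded.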

Rattus norvegicus [2] = species: Rattus norvegicus; experiment: Percentage converted to BMS-191011 after 30 min incubation in rat plasma at 37 degree C; type: ADME, organism-based; settings: 0.5 h
In short: (§2)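 Prodrug was incubated in rat plasma for 30 min at 37 °C. The percentage converted to the parent BMS-191011 was then determined.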

[3] = Solubility in water at 5.5 pH; type: physicochemical; settings: pH 5.5, read-out: S; in short: as §1
[4] = t1/2 (apparent elimination)of the compound was determined; type: ADME, organism-based; settings: rat, in vivo
In short: (§3)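 Male SD rats (N=3) given prodrug by IV infusion at 1.7 mg/kg (equivalent to 1 mg/kg parent), vehicle PEG-400/water 1:1. Blood samples were mixed at once with an equal volume of water, quenched with four volumes of acetonitrile and stored at -20 °C. Prodrug and parent were measured by two separate LC/MS/MS assays. Mean ±SD.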

[5] = […] expressed as percentage of compound remains at 24 hr in PEG400/Water, 1:1; type: ADME, organism-based; settings: read-out: Prodrug remains
In short: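 Chemical stability in PEG400/water (1:1) solution, given as the percentage of prodrug remaining after 24 h.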

[6] = Area under curve was determined; type: ADME, organism-based; settings: rat, in vivo; in short: as §3
[7] = Plasma clearance was determined; type: ADME, organism-based; settings: rat; in short: as §3
[8] = Solubility in deionized water; type: physicochemical; settings: read-out: S
In short: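 Solubility of the prodrug (mg/mL) in deionized water.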

Rattus norvegicus [9] = experiment: Percent reduction of neocortical infract volume in 29 rats after IV administration (2h post MCA)at a dose of […]; type: functional
In short: (§4)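 Rat MCA occlusion model. Neocortical infarct volume was compared with vehicle controls (2% DMSO/98% propylene glycol) in the same study. Statistics by ANOVA with Dunnett's t-test, p<0.05; 28–29 animals per group.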

Rattus norvegicus [10] = experiment: Percent reduction of neocortical infract volume in 28 rats after IV administration (2h post MCA)at a dose of […]; type: functional; in short: as §4
[11] = Volume distribution was determined; type: ADME, organism-based; settings: rat, in vivo; read-out: Vdss; in short: as §3
Rattus norvegicus [12] = experiment: Percent reduction of neocortical infract volume in 28 rats after IV administration (2h post MCA) at a dose of […]; type: functional; in short: as §4
[13] = Solubility in water at 2.4 pH; type: physicochemical; settings: pH 2.4, read-out: S
[14] = Solubility in water at 7.5 pH; type: physicochemical; settings: pH 7.5, read-out: S
Rattus norvegicus [15] = species: Rattus norvegicus; experiment: […] expressed as percentage of compound remains at 24 hr in PEG400/Water, 1:1; Not stable; type: ADME, organism-based
Rattus norvegicus [16] = species: Rattus norvegicus; experiment: Percentage converted to BMS-191011 after 30 min incubation in rat plasma at 37 degree C; Converted to an unknown compound; type: ADME, organism-based; settings: 0.5 h; in short: as §2
[17] = Solubility in water at 4.2 pH; type: physicochemical; settings: pH 4.2, read-out: S; in short: as §1
[18] = Solubility in water at 7.0 pH; type: physicochemical; settings: pH 7, read-out: S
[19] = Solubility in water at 8.4 pH; type: physicochemical; settings: pH 8.4

SMILES: O=c1oc(-c2ccc(C(F)(F)F)cc2)nn1Cc1cc(Cl)ccc1OP(=O)(O)O
- solubility [1]: 14600 µg/mL (≈ 32.4 mM)
- Conversion (Rattus norvegicus [2]): 0%
- solubility [3]: 4900 µg/mL (≈ 10.9 mM)

SMILES: CS(=O)(=O)[O-].C[N+](C)(C)CCCC(=O)OCOc1ccc(Cl)cc1Cn1nc(-c2ccc(C(F)(F)F)cc2)oc1=O
- half-life [4]: 2.7 h
- remaining at 24 h [5]: > 97%
- AUC [6]: 1260 ng·h/mL
- Conversion (Rattus norvegicus [2]): > 80%
- clearance [7]: 22.9 mL/min/kg
- solubility [8]: > 25000 µg/mL
- Reduction (Rattus norvegicus [9]): -16%
- Reduction (Rattus norvegicus [10]): -14% and -12% and -17%
- Vd [11]: 2.6 L/kg
- Reduction (Rattus norvegicus [12]): -13%

SMILES: CS(=O)(=O)[O-].C[N+](C)(C)CCOC(=O)Oc1ccc(Cl)cc1Cn1nc(-c2ccc(C(F)(F)F)cc2)oc1=O
- remaining at 24 h [5]: 72%
- Conversion (Rattus norvegicus [2]): 100%

SMILES: O=C(OCOP(=O)(O)O)Oc1ccc(Cl)cc1Cn1nc(-c2ccc(C(F)(F)F)cc2)oc1=O
- solubility [13]: 55 µg/mL (≈ 0.105 mM)
- solubility [14]: 4 µg/mL (≈ 0.00762 mM)
- Prodrug remains (Rattus norvegicus [15]): Not stable

SMILES: CS(=O)(=O)[O-].C[N+](C)(C)CCCC(=O)Oc1ccc(Cl)cc1Cn1nc(-c2ccc(C(F)(F)F)cc2)oc1=O
- remaining at 24 h [5]: > 90%
- Conversion (Rattus norvegicus [2]): 95%
- solubility [8]: > 4000 µg/mL

SMILES: CS(=O)(=O)[O-].C[N+](C)(C)CC(=O)c1ccc(Cl)cc1Cn1nc(-c2ccc(C(F)(F)F)cc2)oc1=O
- remaining at 24 h [5]: > 90%

SMILES: O=c1oc(-c2ccc(C(F)(F)F)cc2)nn1Cc1cc(Cl)ccc1O
- half-life [4]: 1.2 h
- AUC [6]: 52.4 ng·h/mL

SMILES: CS(=O)(=O)[O-].C[N+](C)(C)CCC(=O)Oc1ccc(Cl)cc1Cn1nc(-c2ccc(C(F)(F)F)cc2)oc1=O
- remaining at 24 h [5]: > 90%
- Conversion (Rattus norvegicus [2]): 100%
- solubility [8]: > 4000 µg/mL

SMILES: CS(=O)(=O)[O-].C[N+](C)(C)CC(=O)OCOc1ccc(Cl)cc1Cn1nc(-c2ccc(C(F)(F)F)cc2)oc1=O
- Conversion (Rattus norvegicus [16]): Converted to an unknown compound
- solubility [17]: 4500 µg/mL

SMILES: O=c1oc(-c2ccc(C(F)(F)F)cc2)nn1Cc1cc(Cl)ccc1OCOP(=O)(O)O
- solubility [18]: 6100 µg/mL (≈ 12.7 mM)
- solubility [19]: > 16000 µg/mL
- Prodrug remains (Rattus norvegicus [15]): Not stable
